The test system of series [1] is Human immunodeficiency virus 1. The series is described as follows: Antiviral activity against HIV1 assessed as inhibition of viral entry into human TZM-bl cells at 25 uM preincubated with cells for 1 hr followed by inoculation with 1 hr compound pretreated virus measured 48 hrs post compound wash out by luciferase reporter gene assay relative to control. It is filed as functional. The following applies: for inhibition at 25 µM: Human immunodeficiency virus 1, TZM-bl. Put shortly:
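HIV-1 made by PEI co-transfection of pNL4-3.HSA.R-E- and pHXB2-env; titer set by X-Gal staining on TZM-bl. TZM-bl seeded 10^4/well a day ahead, pretreated 1 h at 37 °C with 25 μM compound, DMSO or 1 μM C34. Virus (MOI 0.1) preincubated 1 h with the same treatment, added, spinoculated 1,000 × g 1 h RT, 1 h 37 °C, washed, luciferase read at 48 h, normalized.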

In series [2] the test system is Human immunodeficiency virus 1. Briefly: Inhibition of HIV1 gp41-induced cell-cell fusion between viral protein expressing human HL2/3 cells and TZM-bl target cells at 25 uM preincubated with cells followed by co-incubation for 6 hrs by luciferase reporter gene assay relative to control. In short, it runs like this:
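TZM-bl receptor cells seeded a day ahead, then TZM-bl and HL2/3 effector cells pretreated with 25 μM compound (DMSO stock diluted in complete medium), DMSO alone (maximum signal) or 1 μM C34 (maximum inhibition); cells co-incubated 6 h at 37 °C, 5% CO2. Fusion read by luciferase in a combined luciferase/viability kit; signal normalized to controls. Duplicate wells per compound.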

Series [3] is described as follows: Cytotoxicity against human HL2/3 cells assessed as decrease in cell viability at 25 uM after 6 hrs. In kind it is cell-based. The following applies: hl2/3, 6 h. In short, it runs like this:
(§1)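 Viability measured in the same wells as the fusion read-out, using the combined luciferase/cell-viability kit. TZM-bl and HL2/3 cells were pretreated with 25 μM compound, DMSO or 1 μM C34, then co-cultured 6 h at 37 °C, 5% CO2. Duplicate wells per compound.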

For the next series, the system named is TZM. The series is described as follows: Cytotoxicity against human TZM-bl cells assessed as decrease in cell viability at 25 uM after 6 hrs. In kind it is cell-based. In short, it runs like this:
as §1

Series [4] concerns Human immunodeficiency virus 1. Briefly: Antiviral activity against VSV-G pseudotyped HIV1 assessed as inhibition of virus entry by cell-based assay. In kind it is functional. Put shortly:
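VSV-G-pseudotyped HIV-1 (pNL4-3.HSA.R-E- plus pCMV-VSV-G, made by PEI transfection), tested at 25 μM. TZM-bl cells (10^4/well) and MOI 0.1 virus were each pretreated 1 h at 37 °C. Compound medium was replaced with the treated virus, then spinoculation at 1,000 × g for 1 h at room temperature and 1 h at 37 °C. Cells were washed, grown 48 h drug-free, and read by luciferase. Bafilomycin A1 control.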

Active and inactive are the calls of the source. No cut-off for these calls is given here.

Turning to `CCn1c(SCC(=O)N/N=C/c2cccc(Oc3ccccc3)c2)nnc1-c1ccc(OC)cc1`, the inhibition – broadly, the drop in the measured response relative to a control, in per cent – in series [1] was “inactive”.

Consider `Cn1c(SCC(=O)N/N=C/c2cc(Br)cc(Br)c2O)nc2ccccc21`, for which the inhibition in series [2] was above 50%. For the same compound, the Activity entry (in series [3]; with TZM) was “Non-Toxic” throughout. In addition, the inhibition at 25 µM in series [1] is above 50%. Moreover, the inhibition entry in series [4] is “inactive”.

Take `COc1ccc(-c2cc(C(=O)NCc3ccc(Cl)cc3)n[nH]2)cc1S(=O)(=O)N1CCOCC1`: the inhibition result in series [1] is “inactive”.

In the case of `Cc1ccc(CNC(=O)c2oc3ccc(S(=O)(=O)N4CCC5(CC4)OCCO5)cc3c2C)cc1`, the inhibition in series [2] was above 50%. The Activity result (in series [3]; with TZM) was “Non-Toxic” each time. In series [1], the inhibition at 25 µM was above 50%. Besides, the inhibition result in series [4] was “inactive”.

(Values after ChEMBL document CHEMBL4020803, “Structure-based identification of inhibitors targeting obstruction of the HIVgp41 N-heptad repeat trimer” (Bioorg Med Chem Lett, 2017).)
